Only a selection was taken, and hits are over-represented in it overall.
Avidin fluor – avidin bead compound fluorescence profile | Avidin beads, compound fluorescence 488/530 nm, flow cytometry; hits give high values | fluorescence (KMESF) at 10 µM | 0.38% of 220,000 active | AID 1775; in the data active = fluorescence above about 47
ABCB1 inh – blocks JC-1 efflux by human ABCB1 transporter | CCRF-Adr cells, flow cytometry | inhibition, % at 6.6 µM | 0.067% of 190,000 active | AID 1326 | P08183; in the data active = inhibition above about 40%;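 also: 0% = vehicle and 100% = reference inhibitor; higher value means more JC-1 retained so stronger ABCB1 efflux block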
GSH fluor – GSH bead compound fluorescence profile | GSH beads flow cytometry, compound fluorescence 488/530 nm; hits give high values | fluorescence (KMESF) at 10 µM | 0.25% of 190,000 active | AID 1776; in the data active = fluorescence above about 89;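 also: glutathione beads carrying GST-tagged Bcl family fusion proteins plus one bare bead set; values are compound well signal with DMSO vehicle wells as background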
ABCG2 inh – blocks JC-1 efflux by human ABCG2 transporter; Q9UNQ0; IgMXP3 cells, flow cytometry; inhibition, % at 6.6 µM; 0.1% of 190,000 active; AID 1325;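 active = inhibition above 80%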;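 also: 0% = DMSO and 100% = nicardipine control wells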
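System: two drug-resistant human cell lines, ABCG2 and ABCB1; controls: nicardipine high and DMSO low controls; times: 10 min exposure at 25 °C with rotation, no wash; detection: flow cytometry of retained JC-1 fluorescence; read-out basis: percent efflux inhibition, scaled nicardipine 100% to DMSO 0%; doses: one concentration, 6.6 µM final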
Lmaj promast – reduces viability of Leishmania major promastigotes; inhibition, % at 10 µM; resazurin fluorescence viability; 9% of 200,000 active;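 also: promastigotes grown with compound for 44 hours at 28 °C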
PKD1 kinase inh – inhibitors of human PKD1 kinase; PKD1 kinase fluorescence polarization assay; inhibition, % (test concentration not listed); 0.056% of 200,000 active
Target sequence (Q15139 whole entry, looked up): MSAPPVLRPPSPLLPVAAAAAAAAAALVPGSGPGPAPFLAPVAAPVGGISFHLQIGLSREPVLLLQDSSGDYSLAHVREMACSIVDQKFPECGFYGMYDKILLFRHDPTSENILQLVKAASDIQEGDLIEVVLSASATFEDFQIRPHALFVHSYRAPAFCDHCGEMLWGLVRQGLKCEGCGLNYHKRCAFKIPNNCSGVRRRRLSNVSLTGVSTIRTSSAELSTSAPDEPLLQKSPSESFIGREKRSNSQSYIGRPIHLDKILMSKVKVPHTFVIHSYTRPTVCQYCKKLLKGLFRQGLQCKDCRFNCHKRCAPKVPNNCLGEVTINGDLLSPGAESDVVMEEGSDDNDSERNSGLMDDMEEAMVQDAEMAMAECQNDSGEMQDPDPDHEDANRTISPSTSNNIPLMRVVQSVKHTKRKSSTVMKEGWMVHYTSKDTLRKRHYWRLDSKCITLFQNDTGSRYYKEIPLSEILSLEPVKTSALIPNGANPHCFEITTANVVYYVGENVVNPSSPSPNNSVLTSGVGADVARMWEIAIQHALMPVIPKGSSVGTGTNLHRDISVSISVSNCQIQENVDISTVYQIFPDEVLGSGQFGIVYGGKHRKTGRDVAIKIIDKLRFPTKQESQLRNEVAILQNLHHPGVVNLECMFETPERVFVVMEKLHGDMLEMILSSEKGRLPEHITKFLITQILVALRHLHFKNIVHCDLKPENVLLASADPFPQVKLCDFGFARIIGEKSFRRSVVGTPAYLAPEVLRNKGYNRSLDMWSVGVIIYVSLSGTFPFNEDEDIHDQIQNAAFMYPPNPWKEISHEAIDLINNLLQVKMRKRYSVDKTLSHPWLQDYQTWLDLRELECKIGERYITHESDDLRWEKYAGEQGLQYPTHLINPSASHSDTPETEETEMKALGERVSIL
* = called active by the depositor. Rule as the data show it, unless noted: active = inhibition above about 50%; inactive = the rest.

`O=c1[nH]c(=O)n(Cc2ccc(F)cc2)c(O)c1C=NCCCN1CCOCC1` gave Avidin fluor 10, ABCB1 inh 1, GSH fluor 42, ABCG2 inh 3, Lmaj promast 33 and PKD1 kinase inh -10.
For CSc1ccc(CN2CCN(C(=O)COc3cccc(C)c3)CC2)cc1 the results were Avidin fluor 11, ABCB1 inh 1, GSH fluor 14, ABCG2 inh 6, Lmaj promast 87* and PKD1 kinase inh -2.
Screening CCc1ccc(OCC(=O)N2CCN(Cc3ccc4c(c3)OCO4)CC2)cc1 returned Avidin fluor 9, ABCB1 inh 1, GSH fluor 28, ABCG2 inh 3, Lmaj promast 83* and PKD1 kinase inh -5.
Screening CC(C)NS(=O)(=O)c1ccc(OCC(=O)N2CCN(Cc3ccc4c(c3)OCO4)CC2)c(Cl)c1 returned Avidin fluor 10, ABCB1 inh 1, GSH fluor 13, ABCG2 inh 4, Lmaj promast 56* and PKD1 kinase inh -2.
For Cc1ccc2c(c1)[C@@H]1CN(C)CC[C@@H]1N2C(=O)Nc1cccc(C(F)(F)F)c1 the results were Avidin fluor 5, ABCB1 inh 0, GSH fluor 36, ABCG2 inh 1, Lmaj promast 81* and PKD1 kinase inh 4.
`Cc1cc(S(=O)(=O)NC(C)C)ccc1OCC(=O)N1CCN(Cc2ccc3c(c2)OCO3)CC1` gave Avidin fluor 2, ABCB1 inh 1, GSH fluor 48, ABCG2 inh 5, Lmaj promast 96* and PKD1 kinase inh -11.
Screening Cc1cc(S(=O)(=O)NCC(C)C)ccc1OCC(=O)N1CCN(Cc2ccccc2)CC1 returned Avidin fluor 12, ABCB1 inh 1, GSH fluor 26, ABCG2 inh 4, Lmaj promast 22 and PKD1 kinase inh -4.
Screening CN1CCN(C(=O)COc2ccc(S(=O)(=O)NCc3ccccc3)cc2Cl)CC1 returned Avidin fluor 6, ABCB1 inh 1, GSH fluor 43, ABCG2 inh 3, Lmaj promast 28 and PKD1 kinase inh -8.
Cc1ccc2c(c1)C1CN(C)CCC1N2C(=O)Nc1cccc(C(F)(F)F)c1 (configuration not stated) was read as Avidin fluor 29, ABCB1 inh 1, GSH fluor 22, ABCG2 inh 8, Lmaj promast 50* and PKD1 kinase inh 0.
Screening O=C(C1CCCO1)N1CCC2(CC1)OCCO2 (configuration not stated) returned Avidin fluor 12, ABCB1 inh 0, GSH fluor 34, ABCG2 inh -3, Lmaj promast 4 and PKD1 kinase inh -2.
Screening Cc1ccc2c(c1)C1CN(C)CCC1N2C(=O)c1cn(-c2ccccc2)nc1-c1ccccc1 (configuration not stated) returned Avidin fluor 34, ABCB1 inh 4, GSH fluor 15, ABCG2 inh 5, Lmaj promast 53* and PKD1 kinase inh 3.
Screening Cc1ccc(CN(Cc2ccccc2)C(=S)NCC(=O)N2CCC3(CC2)OCCO3)o1 returned Avidin fluor 17, ABCB1 inh 2, GSH fluor 13, ABCG2 inh 2, Lmaj promast 12 and PKD1 kinase inh -1.
`Cc1ccc2c(c1)C1CN(C)CCC1N2C(=O)c1ccc(Br)o1` (configuration not stated) gave Avidin fluor 5, ABCB1 inh 0, GSH fluor 40, ABCG2 inh 0, Lmaj promast 0 and PKD1 kinase inh 3.
For C/C(=C\c1ccc(N(C)C)cc1)[N+](=O)[O-] the results were Avidin fluor 11, ABCB1 inh 0, GSH fluor 35, ABCG2 inh 12, Lmaj promast 100* and PKD1 kinase inh -4.
Screening Cc1ccc2c(c1)C1CN(C)CCC1N2C(=O)c1cccnc1Cl (configuration not stated) returned Avidin fluor 7.
`CCCCC1C(=O)NC(=S)NC1=O` gave Avidin fluor 12, ABCB1 inh 0, GSH fluor 11, ABCG2 inh -1, Lmaj promast -7 and PKD1 kinase inh 0.
`CCn1c(=O)cc(OCC(=O)N2CCN(Cc3ccc4c(c3)OCO4)CC2)c2ccccc21` gave Avidin fluor 14, ABCB1 inh 1, GSH fluor 17, ABCG2 inh 3, Lmaj promast -2 and PKD1 kinase inh -6.
